Reference: paper PMC7363052 (Journal of hepatology, 2020)

Experiments:
[1] = Serum ALT and AST in CCl4-treated mice; format: in vivo, mouse; conditions: CCl4 0.2 mL/kg i.p. twice per week, 6 weeks (mild), mean ± SEM
[2] = system: TGF-β1; assay: Hepatic TGF-β1 mRNA by RT-PCR in CCl4-treated mice; format: in vivo, mouse; conditions: compared to control
Method in brief: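 Male CD1 mice, 10 weeks old, given CCl4 at 0.2 mL/kg (1:5 in olive oil) i.p. twice weekly; controls received olive oil only. Hepatic TGF-β1 mRNA was measured by RT-PCR and expressed as relative mRNA level by the ΔΔCT method. Values are mean ± SEM, n = 3–6, compared by one-way ANOVA with Tukey's post hoc test.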

[3] = molecular target: integrin αvβ3 (Homo sapiens, UniProt P05106+P06756); format: binding; conditions: advanced fibrosis human liver frozen sections, immunofluorescence
Sequence of integrin αvβ3 (Homo sapiens, UniProt P05106+P06756) (P06756 31-889 limits assumed): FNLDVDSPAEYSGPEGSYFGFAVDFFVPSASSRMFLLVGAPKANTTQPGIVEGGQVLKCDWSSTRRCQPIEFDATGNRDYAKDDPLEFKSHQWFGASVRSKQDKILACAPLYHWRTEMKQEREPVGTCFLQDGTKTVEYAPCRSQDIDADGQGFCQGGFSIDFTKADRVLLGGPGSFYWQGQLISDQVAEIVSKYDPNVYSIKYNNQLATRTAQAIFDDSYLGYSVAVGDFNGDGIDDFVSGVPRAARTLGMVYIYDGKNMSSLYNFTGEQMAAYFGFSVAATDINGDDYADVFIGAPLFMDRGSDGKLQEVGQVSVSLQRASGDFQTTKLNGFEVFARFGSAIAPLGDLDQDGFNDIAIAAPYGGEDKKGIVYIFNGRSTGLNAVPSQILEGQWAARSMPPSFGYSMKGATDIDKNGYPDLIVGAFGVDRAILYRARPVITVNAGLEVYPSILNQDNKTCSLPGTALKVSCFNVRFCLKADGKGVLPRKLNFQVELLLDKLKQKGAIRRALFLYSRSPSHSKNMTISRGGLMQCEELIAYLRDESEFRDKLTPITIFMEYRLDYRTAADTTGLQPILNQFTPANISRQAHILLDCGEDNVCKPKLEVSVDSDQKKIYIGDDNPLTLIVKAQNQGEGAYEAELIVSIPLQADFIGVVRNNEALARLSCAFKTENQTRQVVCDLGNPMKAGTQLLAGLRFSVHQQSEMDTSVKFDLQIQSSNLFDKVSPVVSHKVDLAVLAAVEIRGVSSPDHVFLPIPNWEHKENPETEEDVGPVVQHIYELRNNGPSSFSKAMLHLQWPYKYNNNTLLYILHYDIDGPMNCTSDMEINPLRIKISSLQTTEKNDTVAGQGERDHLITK
Sequence of integrin αvβ3 (Homo sapiens, UniProt P05106+P06756) (P06756 891-1048 partner limits assumed): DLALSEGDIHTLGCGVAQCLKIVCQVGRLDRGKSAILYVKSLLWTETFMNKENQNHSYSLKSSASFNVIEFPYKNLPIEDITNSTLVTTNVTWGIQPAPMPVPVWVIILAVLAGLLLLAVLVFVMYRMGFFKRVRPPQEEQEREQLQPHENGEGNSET
Sequence of integrin αvβ3 (Homo sapiens, UniProt P05106+P06756) (P05106 27-788): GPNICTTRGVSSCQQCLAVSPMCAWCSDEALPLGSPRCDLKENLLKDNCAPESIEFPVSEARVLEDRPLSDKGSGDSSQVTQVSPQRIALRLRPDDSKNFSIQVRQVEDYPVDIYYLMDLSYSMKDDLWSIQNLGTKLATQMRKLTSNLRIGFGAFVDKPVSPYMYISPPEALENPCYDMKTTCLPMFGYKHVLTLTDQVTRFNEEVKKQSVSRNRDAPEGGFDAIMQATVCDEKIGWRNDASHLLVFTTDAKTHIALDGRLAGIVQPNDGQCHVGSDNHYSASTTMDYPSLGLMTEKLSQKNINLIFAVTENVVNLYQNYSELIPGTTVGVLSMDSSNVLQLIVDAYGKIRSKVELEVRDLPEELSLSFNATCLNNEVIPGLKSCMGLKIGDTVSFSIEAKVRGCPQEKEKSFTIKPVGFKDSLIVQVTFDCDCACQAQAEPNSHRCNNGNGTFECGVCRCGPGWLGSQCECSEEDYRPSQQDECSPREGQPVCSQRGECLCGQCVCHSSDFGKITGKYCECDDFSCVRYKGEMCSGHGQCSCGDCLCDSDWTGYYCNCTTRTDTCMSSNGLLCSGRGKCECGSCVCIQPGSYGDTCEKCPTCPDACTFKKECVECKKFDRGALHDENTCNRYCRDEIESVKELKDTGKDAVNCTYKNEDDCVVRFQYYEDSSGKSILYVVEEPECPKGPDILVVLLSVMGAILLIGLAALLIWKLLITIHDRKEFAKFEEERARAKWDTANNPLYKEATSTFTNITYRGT
Method in brief: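 Snap-frozen liver sections came from patients with staged fibrosis (F1–F3, n=3 each) and from normal livers. Advanced-fibrosis sections were stained with a FITC-labelled PEG4-linked dimeric cyclic RGD peptide probe (green), plus CD68 or α-SMA (red). Co-localization was read by fluorescence microscopy at original magnification 100X.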

[4] = molecular target: T1, integrin αvβ3 (Mus musculus, UniProt O54890+P43406); format: binding; conditions: frozen fibrotic liver sections, severe CCl4 and BDL models, immunofluorescence
T1 sequence (P43406 31-885 limits assumed): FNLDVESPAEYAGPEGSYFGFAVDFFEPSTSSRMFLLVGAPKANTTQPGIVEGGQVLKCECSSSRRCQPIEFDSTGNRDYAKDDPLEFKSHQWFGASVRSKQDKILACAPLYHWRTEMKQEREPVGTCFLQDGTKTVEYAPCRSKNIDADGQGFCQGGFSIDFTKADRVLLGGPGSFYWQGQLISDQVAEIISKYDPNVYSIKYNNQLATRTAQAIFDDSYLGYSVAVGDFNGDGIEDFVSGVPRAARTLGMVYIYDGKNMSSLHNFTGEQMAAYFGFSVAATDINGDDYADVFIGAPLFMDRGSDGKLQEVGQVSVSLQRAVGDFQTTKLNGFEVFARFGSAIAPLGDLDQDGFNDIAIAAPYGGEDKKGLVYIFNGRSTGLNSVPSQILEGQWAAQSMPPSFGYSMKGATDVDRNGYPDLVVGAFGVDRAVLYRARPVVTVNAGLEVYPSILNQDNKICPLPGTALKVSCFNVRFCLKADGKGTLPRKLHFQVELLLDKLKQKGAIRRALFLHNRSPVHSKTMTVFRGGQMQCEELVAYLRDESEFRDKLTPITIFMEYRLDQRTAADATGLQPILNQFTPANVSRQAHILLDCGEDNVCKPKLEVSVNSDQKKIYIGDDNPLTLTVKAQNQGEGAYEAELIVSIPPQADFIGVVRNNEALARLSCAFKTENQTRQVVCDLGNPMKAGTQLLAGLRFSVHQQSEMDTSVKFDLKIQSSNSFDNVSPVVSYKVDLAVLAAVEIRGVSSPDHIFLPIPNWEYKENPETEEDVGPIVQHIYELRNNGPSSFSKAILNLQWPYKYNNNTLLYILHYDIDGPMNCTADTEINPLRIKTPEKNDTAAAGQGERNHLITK
T1 sequence (P43406 887-1044 partner limits assumed): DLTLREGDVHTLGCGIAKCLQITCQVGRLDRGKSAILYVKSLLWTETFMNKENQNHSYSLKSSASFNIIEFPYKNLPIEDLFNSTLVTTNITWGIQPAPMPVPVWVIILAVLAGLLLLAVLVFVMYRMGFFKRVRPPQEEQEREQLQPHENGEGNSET
T1 sequence (O54890 26-787): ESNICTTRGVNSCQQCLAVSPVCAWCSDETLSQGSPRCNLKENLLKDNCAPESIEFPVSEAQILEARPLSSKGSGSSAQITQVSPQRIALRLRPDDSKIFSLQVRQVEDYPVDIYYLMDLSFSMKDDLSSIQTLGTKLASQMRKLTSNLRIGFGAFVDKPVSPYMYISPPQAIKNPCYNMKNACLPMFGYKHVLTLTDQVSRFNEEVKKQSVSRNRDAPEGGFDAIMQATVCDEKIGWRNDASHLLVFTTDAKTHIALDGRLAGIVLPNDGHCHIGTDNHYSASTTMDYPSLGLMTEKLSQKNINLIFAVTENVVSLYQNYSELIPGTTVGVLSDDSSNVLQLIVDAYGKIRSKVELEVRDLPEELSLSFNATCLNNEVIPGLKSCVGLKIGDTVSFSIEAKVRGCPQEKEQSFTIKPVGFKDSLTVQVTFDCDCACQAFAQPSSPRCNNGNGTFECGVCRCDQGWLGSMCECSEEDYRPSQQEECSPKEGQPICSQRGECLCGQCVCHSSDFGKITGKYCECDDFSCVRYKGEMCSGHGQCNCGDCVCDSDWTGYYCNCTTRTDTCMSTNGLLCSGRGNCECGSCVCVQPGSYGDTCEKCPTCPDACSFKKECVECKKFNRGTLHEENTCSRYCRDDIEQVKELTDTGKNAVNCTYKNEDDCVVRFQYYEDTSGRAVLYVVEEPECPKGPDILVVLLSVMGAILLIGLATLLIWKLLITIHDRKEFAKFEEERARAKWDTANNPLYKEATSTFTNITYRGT
Method in brief: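 Liver fibrosis was induced in 10-week-old male CD1 mice with CCl4, 0.2 mL/kg as 1:5 CCl4:olive oil, i.p. twice weekly for up to 12 weeks. Other mice had the common bile duct transected via midline laparotomy and were killed after 3 weeks. Frozen liver sections were co-stained with a FITC-labelled dimeric RGD peptide probe and α-SMA and CD68 antibodies to assess co-localization.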

co-localization with CD68 [3]	co-localization with α-SMA [3]	co-localization with CD68 [4]	co-localization with α-SMA [4]	Compound	serum ALT ([1]; sham 20.66±1.383)	serum AST ([1]; sham 76.24±6.128)	hepatic TGF-β1 mRNA level increase ([2]; 6 weeks of CCl4 treatment) [fold]	hepatic TGF-β1 mRNA level increase ([2]; 12 weeks of CCl4 treatment) [fold]
–	–	–	–	ClC(Cl)(Cl)Cl [CCl4, carbon-tetrachloride]	96.22±18.5	125.7±9.82	2	8
low co-localization	high co-localization	little co-localization	high co-localization	FITC-E(PEG4-RGDfK)2 [FITC-RGD2]	–	–	–	–
